Results pooled from the literature.
Read-out: cell growth or viability

Compound	cell line	test	setting	quantity	result
CC(C)n1cc(C(c2ccc(/C=C/C(=O)O)s2)c2cn(C(C)C)c3ccccc23)c2ccccc21	DU-145	MTT	100 µM, 48 h	inhibition	94%
COc1ccc(CN2CCc3cc(OS(N)(=O)=O)c(OC)cc3C2)cc1OC	DU-145	WST-1	96 h	GI50	8.54 µM
O=C(O)/C=C/c1ccc(C(c2c[nH]c3ccccc23)c2c[nH]c3ccccc23)s1	DU-145	MTT	100 µM, 48 h	inhibition	55%
COc1cc2c(cc1O)CCN(Cc1cccc(OC(F)(F)F)c1)C2	DU-145	WST-1	96 h	GI50	55 µM
COc1ccc(-c2ccc(-c3ccc(C(=N)N)nc3)s2)cc1Cl	BT-549	SRB		GI50	1.72 µM
CC(C)C[C@H](NC(=O)[C@H](Cc1ccccc1)NC(=O)c1cnccn1)B(O)O	LN-229	ATP luminescence		IC50	0.0079 µM
COc1ccc(CN2CCc3cc(OS(N)(=O)=O)c(OC)cc3C2)cc1	DU-145	WST-1	96 h	GI50	57.2 µM
COc1cc(Nc2nccc(-c3cnn4nc(OC)ccc34)n2)cc(C(F)(F)F)c1	LOU-NH91	ATP luminescence		IC50	0.19 µM
Cn1cc(C(c2ccc(C(=O)O)cc2)c2cn(C)c3ccccc23)c2ccccc21	DU-145	MTT	100 µM, 48 h	inhibition	~20%
COc1cc2c(cc1OS(N)(=O)=O)CCN(Cc1cccc(C)c1)C2	DU-145	WST-1	96 h	GI50	41.7 µM
O=C1Nc2ccccc2C1=NNc1nnc2n1N=C(c1ccccc1)CS2	DU-145	SRB	10 µM	inhibition	16%
COc1cc2c(cc1O)CCN(Cc1cccc([N+](=O)[O-])c1)C2	DU-145	WST-1	96 h	GI50	> 100 µM
COc1cccc(Oc2ccccc2NC(=O)CNC(=O)c2cccc3ccccc23)c1	MOLT-4	SRB	48 h	GI50	0.661 µM
O=C(O)c1ccc(C(c2c[nH]c3ccccc23)c2c[nH]c3ccccc23)cc1	LNCaP	MTT	100 µM, 48 h	inhibition	100%
CC(=O)O[C@@]12CO[C@@H]1C[C@H](O)[C@@]1(C)C(=O)[C@H](O)C3=C(C)[C@@H](OC(=O)[C@H](O)[C@@H](NC(=O)OC(C)(C)C)c4ccccc4)C[C@@](O)([C@@H](OC(=O)c4ccccc4)[C@H]21)C3(C)C	LNCaP	trypan blue	3 nM, 72 h	inhibition	> 65%
